What all share (format): functional, cell-based
The subject of one experiment is MCF7. Briefly: Antiproliferative activity against human MCF7 cells after 72 hrs by sulforhodamine B assay. To be noted: MCF7, 72 h. In short, it runs like this: (§1)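 Cells grown in RPMI-1640 with 2 mM L-glutamine, 25 mM HEPES, 10% FBS, streptomycin and penicillin; seeded at 4000–12 000 cells per well and exposed to compounds for 72 h. Fixed in 10% trichloroacetic acid, stained with 0.04% SRB, bound dye dissolved in 10 mM Tris base, absorbance read at 515 nm. IC50 from at least three independent experiments run in duplicate.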
On the technique in general: The SRB assay estimates cell density from bound dye.

A short description of experiment [1]: Antiproliferative activity against human KBVIN cells after 72 hrs by sulforhodamine B assay. In short, it runs like this:
as §1

The test system of another experiment is A549. Briefly: Antiproliferative activity against human A549 cells after 72 hrs by sulforhodamine B assay. To be noted: A549, 72 h. The method, boiled down: as §1
The subject of a further experiment is KB. Kind of experiment: Antiproliferative activity against human KB cells after 72 hrs by sulforhodamine B assay. In short, it runs like this: as §1
The next experiment concerns MDA-MB-231. Briefly: Antiproliferative activity against human MDA-MB-231 cells after 72 hrs by sulforhodamine B assay. To be noted: MDA-MB-231, 72 h. The method, boiled down:
as §1

The IC50 is the concentration that gives 50% inhibition. As to `C/C=C1/CN2COC[C@@]3(C(=O)OC)[C@@H]1C[C@@H](c1cc4c5c([nH]c4cc1OC)[C@]1(C(=O)OC)C[C@@H]4C[C@H](CC)[C@@H]1N(CC5)C4)c1[nH]c4ccccc4c1C[C@H]23`, the IC50 is 4.8 µM in the experiment on MCF7; 4.4 µM in experiment [1]; 4.3 µM with A549; 4.3 µM with KB; 4.5 µM with MDA-MB-231.
On to `CC[C@H]1C[C@@H]2C[C@@]3(C(=O)OC)c4[nH]c5c([C@@H]6C[C@H]7[C@@]8(C(=O)OC)CO[C@H](N(C)[C@H]8Cc8c6[nH]c6ccccc86)[C@@]76O[C@H]6C)c(OC)ccc5c4CCN([C@@H]2CC(C)=O)[C@@H]13`, for which the IC50 in the experiment on MCF7 is greater than 10 µM; in experiment [1], 6.6 µM; with A549, 8.6 µM; with KB, 7.4 µM; in the experiment with MDA-MB-231, 7.7 µM.
The like results for `C/C=C1/CN(C)[C@H]2Cc3c([nH]c4ccccc34)[C@H](c3cc4c5c([nH]c4cc3OC)[C@]3(C(=O)OC)C[C@@H]4C[C@H](CC)[C@@H]3N(CC5)[C@@H]4CC(C)=O)C[C@H]1[C@]2(CO)C(=O)OC` were, in that order, 6.1 µM, 5.1 µM, 5.6 µM, 5 µM and 4.8 µM.
Consider `C/C=C1/CN(C)[C@H]2Cc3c([nH]c4ccccc34)[C@H](c3cc4[nH]c5c(c4cc3OC)CCN3C[C@H]4C[C@H](CC)[C@H]3[C@H]5C4)C[C@H]1[C@@H]2C(=O)OC`, for which the IC50 with MCF7 is 4.7 µM; in experiment [1], 4.4 µM; in the experiment on A549 it was 4.3 µM; in the experiment on KB, 4.8 µM; in the experiment with MDA-MB-231, 4.5 µM.
The like results for `C/C=C1/CN(C)[C@H]2Cc3c([nH]c4ccccc34)[C@H](c3ccc4[nH]c5c(c4c3)CCN3C[C@@H]4C[C@H](CC)[C@H]3[C@@]5(C(=O)OC)C4)C[C@H]1[C@]2(CO)C(=O)OC` were, in that order, greater than 10 µM, 8.3 µM, 9.8 µM, 6.7 µM and 5.2 µM.
The like results for `CC[C@H]1C[C@@H]2C[C@@]3(C(=O)OC)c4[nH]c5c([C@@H]6C[C@H]7[C@@]8(C(=O)OC)CO[C@H](N(C)[C@H]8Cc8c6[nH]c6ccccc86)[C@@]76O[C@H]6C)c(OC)ccc5c4CCN(C2=O)[C@@H]13` were, in that order, 8.3 µM, 5.8 µM, 5.9 µM, 5.7 µM and 8.2 µM.
The like results for `C/C=C1/CN(C)[C@H]2Cc3c([nH]c4ccccc34)[C@H](c3c(OC)ccc4c5c([nH]c34)[C@]3(C(=O)OC)C[C@H]4C[C@H](CC)[C@@H]3N(CC5)C4)C[C@H]1[C@]2(CO)C(=O)OC` were, in that order, 5.3 µM, 4.1 µM, 4.5 µM, 4.2 µM and 4.8 µM.
For `C/C=C1/CN(C)[C@H]2Cc3c([nH]c4ccccc34)[C@H](c3c(OC)ccc4c5c([nH]c34)[C@]3(C(=O)OC)C[C@H]4C[C@H](CC)[C@@H]3N(CC5)[C@@H]4CO)C[C@H]1[C@]2(CO)C(=O)OC`, the IC50 was 4.9 µM in the experiment with MCF7; 4.9 µM in experiment [1]; 4.3 µM in the experiment with A549; 4.5 µM with KB; 4.5 µM with MDA-MB-231.
Regarding `C/C=C1/CN(C)[C@H]2Cc3c([nH]c4ccccc34)[C@H](c3cc4c(cc3OC)N=C3[C@]5(C(=O)OC)C[C@H]6C[C@H](CC)[C@@H]5N(CC[C@@]34O)C6)C[C@H]1[C@]2(CO)C(=O)OC`, the half-inhibitory concentration (IC50) in the experiment on MCF7 turned out to be 3 µM; in experiment [1] it was 2.6 µM; in the experiment with A549 it was 3.1 µM; with KB, 2.7 µM; with MDA-MB-231, 2.8 µM.
For the compound `C/C=C1/CN2COC[C@]3(C(=O)OC)[C@@H]1C[C@@H](c1c(OC)ccc4c5c([nH]c14)[C@]1(C(=O)OC)C[C@H]4C[C@H](CC)[C@@H]1N(CC5)[C@@H]4CO)c1[nH]c4ccccc4c1C[C@H]23`, the IC50 in the experiment on MCF7 turned out to be 6 µM; in experiment [1] it was 4.9 µM; with A549, 4.7 µM; with KB it was 4.8 µM; with MDA-MB-231, 5.1 µM.
The like results for `C/C=C1/CN2COC[C@]3(C(=O)OC)[C@@H]1C[C@@H](c1c(OC)ccc4c1N=C1[C@]5(C(=O)OC)C[C@H]6C[C@H](CC)[C@@H]5N(CC[C@]14O)C6)c1[nH]c4ccccc4c1C[C@H]23` were, in that order, 6.5 µM, 4.7 µM, 4.9 µM, 4.5 µM and 8.2 µM.
The like results for `CC[C@H]1C[C@@H]2C[C@@]3(C(=O)OC)c4[nH]c5c([C@@H]6C[C@H]7[C@@]8(C(=O)OC)CO[C@H](N(C)[C@H]8Cc8c6[nH]c6ccccc86)[C@]76O[C@@H]6C)c(OC)ccc5c4CCN([C@@H]2CC(C)=O)[C@@H]13` were, in that order, greater than 10 µM, greater than 10 µM, greater than 10 µM, greater than 10 µM and greater than 10 µM.
In the case of `CC[C@H]1C[C@H]2CN3CC[C@@]4(O)C(=Nc5cc(OC)c([C@@H]6C[C@H]7[C@@]8(C(=O)OC)CO[C@H](N(C)[C@H]8Cc8c6[nH]c6ccccc86)[C@@]76O[C@H]6C)cc54)[C@](C(=O)OC)(C2)[C@H]13`, the IC50 in the experiment with MCF7 stood at 4.6 µM; in experiment [1], 4.8 µM; in the experiment on A549 it was 4.3 µM; with KB, 4.7 µM; in the experiment on MDA-MB-231, 4.5 µM.
`C/C=C1/CN(C)[C@H]2Cc3c([nH]c4ccccc34)[C@H](c3c(OC)ccc4c5c([nH]c34)[C@]3(C(=O)OC)C[C@@H]4C[C@H](CC)[C@@H]3N(CC5)C4)C[C@H]1[C@@]2(CO)C(=O)OC`: the concentration for half-maximal inhibition (IC50) is 4.8 µM in the experiment on MCF7; 4.7 µM in experiment [1]; 3.5 µM in the experiment with A549; 4.3 µM with KB; 4.8 µM in the experiment on MDA-MB-231.
Regarding `C/C=C1/CN(C)[C@H]2Cc3c([nH]c4ccccc34)[C@H](c3c(OC)ccc4c5c([nH]c34)[C@]3(C(=O)OC)C[C@H]4C[C@H](CC)[C@@H]3N3C[C@@H]5O[C@H]43)C[C@H]1[C@]2(CO)C(=O)OC`, the IC50 was 5.6 µM in the experiment with MCF7; 4.7 µM in experiment [1]; 5.3 µM with A549; 4.8 µM in the experiment on KB; 4.8 µM in the experiment on MDA-MB-231.
Consider `C/C=C1/CN(C)[C@H]2Cc3c([nH]c4ccccc34)C(c3c(OC)ccc4c5c([nH]c34)[C@]3(C(=O)OC)C[C@@H]4C[C@H](CC)[C@@H]3N(CC5)C4)C[C@H]1[C@@H]2C(=O)OC` (stereo not given in full), for which the IC50 in the experiment on MCF7 amounted to 5.6 µM; in experiment [1], 4.1 µM; in the experiment on A549, 4.4 µM; with KB it was 5 µM; with MDA-MB-231 it was 5.2 µM.
The like results for `C/C=C1/CN(C)[C@H]2Cc3c([nH]c4ccccc34)[C@H](c3cc4c5c([nH]c4cc3OC)[C@]3(C(=O)OC)C[C@@H]4C[C@H](CC)[C@@H]3N(CC5)[C@@H]4CC(C)=O)C[C@H]1[C@@]2(CO)C(=O)OC` were, in that order, 4.4 µM, 4.4 µM, 4.4 µM, 4.6 µM and 3.2 µM.
For `CC(=O)O[C@H]1C(=O)[C@@]2(C)[C@H]([C@H](OC(=O)c3ccccc3)[C@]3(O)C[C@H](OC(=O)[C@H](O)[C@@H](NC(=O)c4ccccc4)c4ccccc4)C(C)=C1C3(C)C)[C@]1(OC(C)=O)CO[C@@H]1C[C@@H]2O` [PACLITAXEL], the 50% inhibitory concentration (IC50) is 0.0088 µM in the experiment on MCF7; 2.36 µM in experiment [1]; 0.0045 µM with A549; 0.0036 µM in the experiment on KB; 0.007 µM in the experiment with MDA-MB-231.
The like results for `CC[C@]1(O)C[C@@H]2CN(CCc3c([nH]c4ccccc34)[C@@](C(=O)OC)(c3cc4c(cc3OC)N(C)[C@H]3[C@@](O)(C(=O)OC)[C@H](OC(C)=O)[C@]5(CC)C=CCN6CC[C@]43[C@@H]65)C2)C1` [VINBLASTINE] were, in that order, 0.0073 µM, 2.48 µM, 0.023 µM, 0.0044 µM and 0.032 µM.

Source of the values: ChEMBL document CHEMBL4138263, “Taburnaemines A-I, Cytotoxic Vobasinyl-Iboga-Type Bisindole Alkaloids from Tabernaemontana corymbosa” (J Nat Prod, 2018).
